# Data published in ChEMBL document CHEMBL1687900, “Potent farnesyltransferase inhibitors with 1,4-diazepane scaffolds as novel destabilizing microtubule agents in hormone-resistant prostate cancer” (J Med Chem, 2011).
# Activity calls are given as the source filed them. The rule behind the calls is not given here.
# Columns and labels:
# [1] = Inhibition of FTase
# How it was run: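 Partially purified recombinant yeast FTase (2.2 mg/mL stock) and dansyl-GCVLS peptide (2 μM solution) were used with inhibitor in DMSO. Buffer was 50 mM Tris/HCl pH 7.5, 5.5 mM DTT, 10 mM MgCl2, 10 μM ZnCl2 and 0.08% CHAPS. Reaction was started with 10 μM FPP solution (1:10 addition). Fluorescence (ex 340 / em 486 nm) was followed 15 min at 30 °C. Values are the mean of three determinations.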
# PC-3 [2] = test: Anticancer activity against hormone-resistant human PC3 cells assessed as cell proliferation after 72 hrs by MTT assay; format: functional, cell-based; conditions: PC-3, 72 h
# How it was run: (§1)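 DU145 or PC3 cells (RPMI 1640, 10% FBS, 2 mM glutamine, 37 °C, 5% CO2) seeded at (1.6-1.8) 10^4 per well. After 72 h they were serum-deprived, and next day treated with various compound concentrations for 72 h. Viability was read by MTT (4 mg/mL, 4 h), SDS/HCl lysis and absorbance at 570 nm. Values come from at least three independent determinations.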
# DU-145 [3] = test: Anticancer activity against hormone-resistant human DU145 cells assessed as cell proliferation after 72 hrs by MTT assay; format: functional, cell-based; conditions: DU-145, 72 h; how it was run: as §1
# [4] = Apparent permeability across human Caco2 cells; format: ADME, cell-based; conditions: Caco-2
# PC-3 [5] = test: Anticancer activity against hormone-resistant human PC3 cells assessed as cell proliferation at 100 uM after 72 hrs by MTT assay; format: functional; conditions: PC-3, 72 h
# DU-145 [6] = test: Anticancer activity against hormone-resistant human DU145 cells assessed as cell proliferation at 100 uM after 72 hrs by MTT assay; format: functional; conditions: DU-145, 72 h
# PC-3 [7] = test: Induction of disorganization of tubulin in human PC3 cells assessed as microtubule bundles at 21 uM by immunofluorescence microscopy; format: functional, cell-based
# How it was run: (§2)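 PC3 cells were grown on poly-D-lysine coverslips overnight, synchronized, then exposed 24 h to compound or DMSO. They were fixed in 4% paraformaldehyde, permeabilized with 0.5% Triton X-100, and blocked 45 min in 5% BSA. Staining used Alexa 488 anti-α-tubulin (1/100). Microtubule network was examined by fluorescence microscopy.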
# Liver microsomes = test: Metabolic stability of the compound in human liver microsome assessed as compound remaining; format: ADME
# How it was run: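 Metabolic stability was tested in human liver microsomes, expressed as percentage of parent compound remaining at assay end.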
# PC-3 [8] = test: Induction of disorganization of tubulin in human PC3 cells assessed as decrease in microtubulin mass at 18 uM by immunofluorescence microscopy; format: functional, cell-based; how it was run: as §2
# PC-3 [9] = test: Induction of disorganization of tubulin in human PC3 cells assessed as microtubule bundles at 18 uM by immunofluorescence microscopy; format: functional, cell-based; how it was run: as §2
# PC-3 [10] = test: Induction of disorganization of tubulin in human PC3 cells assessed as decrease in microtubulin mass at 32 uM by immunofluorescence microscopy; format: functional, cell-based; how it was run: as §2
# PC-3 [11] = test: Induction of disorganization of tubulin in human PC3 cells assessed as microtubule bundles at 32 uM by immunofluorescence microscopy; format: functional, cell-based; how it was run: as §2
# PC-3 [12] = test: Anticancer activity against human PC3 cells xenografted mouse assessed as suppression of tumor at 30 mg/kg; format: functional
# PC-3 [13] = test: Induction of disorganization of tubulin in human PC3 cells assessed as microtubule bundles at 75 uM after 24 hrs by immunofluorescence microscopy; format: functional, cell-based; how it was run: as §2
# DU-145 [14] = test: Anticancer activity against human DU145 cells xenografted mouse assessed as suppression of tumor at 30 mg/kg; format: functional
IC50 [1],IC50 (PC-3 [2]),IC50 (DU-145 [3]),SMILES,inhibition at 100 µM (PC-3 [5]),inhibition at 100 µM (DU-145 [6]),other results
0.009 µM,33 µM,73 µM,N#Cc1ccc(Cn2cncc2CN2CCN(C(=O)c3ccccc3)CCC2c2ccccc2)cc1 (configuration not stated),,,
,,,CC(CCc1ccccc1)NCC(O)c1ccc(O)c(C(N)=O)c1 (configuration not stated) [LABETALOL],,,Papp [4]: 7.3 ×10⁻⁶ cm/s
0.043 µM,44 µM,42 µM,N#Cc1ccc(Cn2cncc2CN2CCCN(C(=O)c3cccc(-c4ccccc4)c3)CC2)cc1,,,
0.14 µM,,,N#Cc1ccc(Cn2cncc2CN2CCCN(C(=O)c3ccccc3F)CC2)cc1,2%,7%,
,,,CNC(=C[N+](=O)[O-])NCCSCc1ccc(CN(C)C)o1 [RANITIDINE],,,Papp [4]: 0.7 ×10⁻⁶ cm/s
0.057 µM,50 µM,47 µM,N#Cc1ccc(Cn2cncc2CN2CCC(c3ccccc3)N(C(=O)c3ccccc3-c3ccccc3)CC2)cc1 (configuration not stated),,,
0.021 µM,38 µM,44 µM,N#Cc1ccc(Cn2cncc2CN2CCN(C(=O)c3ccc(Cl)cc3Cl)CCC2c2ccccc2)cc1 (configuration not stated),,,
0.015 µM,,,Cc1cccc(C(=O)N2CCCN(Cc3cncn3Cc3ccc(C#N)cc3)CC2)c1,0%,34%,
0.026 µM,39 µM,43 µM,N#Cc1ccc(Cn2cncc2CN2CCCN(C(=O)c3ccccc3-c3ccccc3)CC2)cc1,,,
0.035 µM,47 µM,52 µM,N#Cc1ccc(Cn2cncc2CN2CCCN(C(=O)c3ccc4ccccc4c3)CC2)cc1,,,
,,,CC(C)NCC(O)COc1cccc2ccccc12 (configuration not stated) [PROPRANOLOL],,,Papp [4]: 41.1 ×10⁻⁶ cm/s
0.503 µM,,,N#Cc1ccc(Cn2cncc2CN2CCC(c3ccccc3)N(C(=O)C3CCCCC3)CC2)cc1 (configuration not stated),5%,,
0.382 µM,76 µM,,N#Cc1ccc(Cn2cncc2CN2CCC(c3ccccc3)N(C(=O)c3ccc(Cl)cc3Cl)CC2)cc1 (configuration not stated),,31%,
0.069 µM,,,N#Cc1ccc(Cn2cncc2CN2CCCN(C(=O)c3ccc(F)cc3)CC2)cc1,40%,27%,
0.06 µM,50 µM,54 µM,N#Cc1ccc(Cn2cncc2CN2CCC(c3ccccc3)N(C(=O)c3cccc4ccccc34)CC2)cc1 (configuration not stated),,,
0.042 µM,,,N#Cc1ccc(Cn2cncc2CN2CCCN(C(=O)c3ccsc3)CC2)cc1,4%,3%,
0.017 µM,41 µM,42 µM,N#Cc1ccc(Cn2cncc2CN2CCC(c3ccccc3)N(C(=O)C34CC5CC(CC(C5)C3)C4)CC2)cc1 (configuration not stated),,,

IC50 [1],IC50 (PC-3 [2]),IC50 (DU-145 [3]),SMILES,inhibition at 100 µM (PC-3 [5]),inhibition at 100 µM (DU-145 [6]),other results
0.064 µM,,,N#Cc1ccc(Cn2cncc2CN2CCCN(C(=O)c3ccccc3Br)CC2)cc1,15%,17%,
0.025 µM,70 µM,100 µM,N#Cc1ccc(Cn2cncc2CN2CCCN(C(=O)c3ccccc3Cl)CC2)cc1,,,
0.205 µM,,,CC(C)CC(=O)N1CCCN(Cc2cncn2Cc2ccc(C#N)cc2)CC1,13%,18%,
0.005 µM,21 µM,44 µM,N#Cc1ccc(Cn2cncc2CN2CCCN(C(=O)C34CC5CC(CC(C5)C3)C4)CC2)cc1,,,Papp [4]: 28.8 ×10⁻⁶ cm/s; Activity (PC-3 [7]): Active; Stability (Liver microsomes): 1%
0.007 µM,18 µM,29 µM,N#Cc1ccc(Cn2cncc2CN2CCN(C(=O)C3CCCCC3)CCC2c2ccccc2)cc1 (configuration not stated),,,Activity (PC-3 [8]): Active; Papp [4]: 25.1 ×10⁻⁶ cm/s; Activity (PC-3 [9]): Active; Stability (Liver microsomes): 2%
0.079 µM,80 µM,75 µM,N#Cc1ccc(Cn2cncc2CN2CCC(c3ccccc3)N(C(=O)c3ccccc3)CC2)cc1 (configuration not stated),,,
0.142 µM,,,N#Cc1ccc(Cn2cncc2CN2CCCN(C(=O)c3ccncc3)CC2)cc1,12%,6%,
0.153 µM,50 µM,47 µM,N#Cc1ccc(Cn2cncc2CN2CCCN(C(=O)c3ccc(-c4ccccc4)cc3)CC2)cc1,,,
0.006 µM,32 µM,32 µM,N#Cc1ccc(Cn2cncc2CN2CCN(C(=O)C34CC5CC(CC(C5)C3)C4)CCC2c2ccccc2)cc1 (configuration not stated),,,Papp [4]: 3.6 ×10⁻⁶ cm/s; Activity (PC-3 [10]): Active; Activity (PC-3 [11]): Active; Stability (Liver microsomes): 3%
0.043 µM,80 µM,,COc1cccc(C(=O)N2CCCN(Cc3cncn3Cc3ccc(C#N)cc3)CC2)c1OC,,44%,
0.039 µM,65 µM,44 µM,N#Cc1ccc(Cn2cncc2CN2CCCN(C(=O)c3cccc4ccccc34)CC2)cc1,,,
0.018 µM,77 µM,48 µM,N#Cc1ccc(Cn2cncc2CN2CCN(C(=O)c3cccc4ccccc34)CCC2c2ccccc2)cc1 (configuration not stated),,,
0.027 µM,75 µM,78 µM,CC[C@H](C)[C@@H](CO[C@@H](Cc1ccccc1)C(=O)N[C@@H](CCS(C)(=O)=O)C(=O)OC(C)C)NC[C@@H](N)CS,,,inhibition in vivo at 30 mg/kg (PC-3 [12]): 87%; Activity (PC-3 [13]): Active; inhibition in vivo at 30 mg/kg (DU-145 [14]): 85%
0.017 µM,50 µM,35 µM,N#Cc1ccc(Cn2cncc2CN2CCN(C(=O)c3ccccc3-c3ccccc3)CCC2c2ccccc2)cc1 (configuration not stated),,,
0.024 µM,,,N#Cc1ccc(Cn2cncc2CN2CCCN(C(=O)C3CCCCC3)CC2)cc1,20%,23%,
0.008 µM,,,N#Cc1ccc(Cn2cncc2CN2CCCN(C(=O)c3ccccc3)CC2)cc1,22%,24%,
0.041 µM,26 µM,45 µM,N#Cc1ccc(Cn2cncc2CN2CCCN(C(=O)c3ccc(Cl)cc3Cl)CC2)cc1,,,

SMILES,IC50 [1],IC50 (PC-3 [2]),IC50 (DU-145 [3]),inhibition at 100 µM (PC-3 [5]),inhibition at 100 µM (DU-145 [6]),other results
N#Cc1ccc(Cn2cncc2CN2CCCN(C(=O)Cc3cccc4ccccc34)CC2)cc1,0.013 µM,,93 µM,40%,,
